Read-outs that look alike come from different tables or passages of the source. Values belong to the molecule of their own block, whether it stands above or below them.
What was measured:
[1] = system: HEK293 EGFR L858R/T790M/C797S cells; assay: Cell surface biotinylation assay; format: cell-based; settings: 5 µM compound, 2 hours
[2] = system: PC9 EGFR ex19del/T790M/C797S organoids; assay: Organoid viability assay; format: cell-based
MaMTH stable bait cells = assay: Reporter cell viability; format: cell-based
Summary of the method: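 MaMTH stable bait cells seeded at 10,000 cells/well in 96-well plates. Next day treated across a dose range of test compound, with 0.5 μg/mL tetracycline to induce bait expression. Viability measured by CellTiter-Glo luminescence after 72 h of drug exposure.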

[3] = system: RTK bait (MET, FGFR4, AXL, ALK, EGFR); settings: for bait expression: EGFR WT and mutant baits
[4] = system: HEK293 EGFR L858R/T790M/C797S cells; assay: EGFR localization and endosomal trafficking; format: cell-based
AXL = biological target: T1, AXL (Homo sapiens, UniProt P30530); assay: MaMTH-DS assay, AXL bait with Shc1 prey; format: cell-based; settings: dose response
T1 sequence (P30530 26-894): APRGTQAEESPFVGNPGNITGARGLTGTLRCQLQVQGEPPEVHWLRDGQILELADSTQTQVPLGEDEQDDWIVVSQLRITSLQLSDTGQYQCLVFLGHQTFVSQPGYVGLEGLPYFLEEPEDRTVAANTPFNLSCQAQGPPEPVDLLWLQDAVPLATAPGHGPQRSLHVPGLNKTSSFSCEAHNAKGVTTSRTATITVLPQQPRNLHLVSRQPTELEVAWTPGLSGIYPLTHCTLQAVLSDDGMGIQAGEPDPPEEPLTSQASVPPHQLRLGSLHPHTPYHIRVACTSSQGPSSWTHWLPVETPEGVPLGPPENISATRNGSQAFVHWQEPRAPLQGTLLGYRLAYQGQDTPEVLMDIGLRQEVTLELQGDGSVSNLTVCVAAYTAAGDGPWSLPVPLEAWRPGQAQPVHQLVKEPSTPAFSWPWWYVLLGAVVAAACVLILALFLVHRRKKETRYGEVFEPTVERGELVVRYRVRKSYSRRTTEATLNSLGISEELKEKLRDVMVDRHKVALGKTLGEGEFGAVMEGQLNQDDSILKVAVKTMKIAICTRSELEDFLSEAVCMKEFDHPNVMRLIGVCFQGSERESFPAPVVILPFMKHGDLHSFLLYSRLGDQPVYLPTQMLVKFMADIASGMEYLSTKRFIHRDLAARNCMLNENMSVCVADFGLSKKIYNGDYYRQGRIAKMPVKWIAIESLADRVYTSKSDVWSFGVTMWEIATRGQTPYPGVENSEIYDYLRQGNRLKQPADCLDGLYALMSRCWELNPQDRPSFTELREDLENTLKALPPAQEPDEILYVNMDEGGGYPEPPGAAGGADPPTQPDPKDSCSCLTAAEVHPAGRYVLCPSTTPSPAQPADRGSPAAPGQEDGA

ALK = ALK (Homo sapiens, UniProt Q9UM73); settings: dose response
ALK, sequence (Q9UM73 19-1620): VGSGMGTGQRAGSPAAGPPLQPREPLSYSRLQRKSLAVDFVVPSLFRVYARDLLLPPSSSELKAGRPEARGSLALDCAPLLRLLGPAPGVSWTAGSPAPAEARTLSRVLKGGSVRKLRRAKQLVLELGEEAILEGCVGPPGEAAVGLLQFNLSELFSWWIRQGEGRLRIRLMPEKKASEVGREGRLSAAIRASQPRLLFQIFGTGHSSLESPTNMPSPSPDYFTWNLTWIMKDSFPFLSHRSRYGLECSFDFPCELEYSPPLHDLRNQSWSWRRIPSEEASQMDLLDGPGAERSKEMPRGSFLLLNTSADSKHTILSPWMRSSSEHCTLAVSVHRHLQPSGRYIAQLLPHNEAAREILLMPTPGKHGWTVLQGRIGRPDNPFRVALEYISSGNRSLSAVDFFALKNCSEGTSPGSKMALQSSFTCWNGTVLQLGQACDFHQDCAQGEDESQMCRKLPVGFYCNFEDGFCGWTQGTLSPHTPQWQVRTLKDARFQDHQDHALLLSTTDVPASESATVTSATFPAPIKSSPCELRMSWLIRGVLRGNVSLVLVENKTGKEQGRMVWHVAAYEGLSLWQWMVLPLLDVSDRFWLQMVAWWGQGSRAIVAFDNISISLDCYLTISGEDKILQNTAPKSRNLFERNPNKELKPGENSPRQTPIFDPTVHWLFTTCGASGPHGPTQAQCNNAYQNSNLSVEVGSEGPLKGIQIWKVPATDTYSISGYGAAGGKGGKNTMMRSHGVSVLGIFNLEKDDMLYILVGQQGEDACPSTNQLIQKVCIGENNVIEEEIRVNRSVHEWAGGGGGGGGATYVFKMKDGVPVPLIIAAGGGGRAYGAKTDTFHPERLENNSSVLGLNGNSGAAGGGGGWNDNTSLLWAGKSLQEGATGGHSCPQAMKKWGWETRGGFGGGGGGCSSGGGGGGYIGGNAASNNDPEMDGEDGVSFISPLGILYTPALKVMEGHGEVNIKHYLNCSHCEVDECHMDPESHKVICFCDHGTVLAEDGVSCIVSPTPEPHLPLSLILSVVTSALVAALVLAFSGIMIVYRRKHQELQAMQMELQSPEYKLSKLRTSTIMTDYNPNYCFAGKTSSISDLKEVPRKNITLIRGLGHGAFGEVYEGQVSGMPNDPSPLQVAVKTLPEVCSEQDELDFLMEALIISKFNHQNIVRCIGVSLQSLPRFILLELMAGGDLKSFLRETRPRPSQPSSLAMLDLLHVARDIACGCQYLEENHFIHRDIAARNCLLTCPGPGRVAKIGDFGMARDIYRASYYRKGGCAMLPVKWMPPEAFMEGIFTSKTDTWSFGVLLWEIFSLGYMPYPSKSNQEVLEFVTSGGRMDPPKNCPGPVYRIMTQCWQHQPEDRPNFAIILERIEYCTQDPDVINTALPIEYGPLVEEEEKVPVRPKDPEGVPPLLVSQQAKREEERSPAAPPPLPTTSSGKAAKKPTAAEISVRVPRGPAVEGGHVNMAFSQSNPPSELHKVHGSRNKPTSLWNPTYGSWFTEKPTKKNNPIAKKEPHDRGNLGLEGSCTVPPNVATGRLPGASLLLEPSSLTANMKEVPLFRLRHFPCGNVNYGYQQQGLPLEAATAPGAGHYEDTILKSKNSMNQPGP

EGFR ex19del/T790M = EGFR ex19del/T790M (Homo sapiens, UniProt P00533, DEL746-750/T790M); assay: In vitro kinase assay, recombinant EGFR double mutant; format: biochemical
EGFR ex19del = assay: In vitro kinase assay, recombinant EGFR single mutant; format: biochemical; settings: compared with triple mutants
A549 EGFR WT cells = assay: Caspase 3 and 7 assay; format: cell-based; settings: 72 hours of drug treatment
Summary of the method: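 A549 cells were plated in 384-well plates at 5,000 cells per well and exposed to test compound for 72 h. Caspase 3 and 7 activity was then read by luminescence using the Caspase-Glo 3/7 reagent.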

[5] = system: PC9 EGFR ex19del/T790M/C797S cells; assay: Caspase 3 and 7 assay; format: cell-based; settings: 72 hours of drug treatment
EGFR L858R/T790M/C797S [6] = biological target: T2, EGFR L858R/T790M/C797S (Homo sapiens, UniProt P00533, C797S/L858R/T790M); assay: MaMTH-DS assay and screen, EGFR L858R/T790M/C797S bait with Shc1 prey; format: cell-based
wild-type EGFR = wild-type EGFR (Homo sapiens, UniProt P00533); assay: In vitro kinase assay, recombinant kinase domain; format: biochemical; settings: 100 µM ATP
[7] = system: PC9 EGFR ex19del/T790M/C797S cells; assay: Western analysis of EGFR activation and downstream signalling; format: cell-based; settings: for EGFR phosphorylation/activation / phosphorylation of downstream signalling partners / EGFR activation and signalling through ERK and AKT: 2 hours treatment; for EGFR phosphorylation/activation: compared with PC9 ex19del cells; for phosphorylation of downstream signalling partners: triple mutant cells; for EGFR activation and signalling through ERK and AKT: 20 µM; for potency towards mutant EGFR relative to EMI1: 10 µM dose
HEK293 EGFR WT cells = assay: EGFR localization and endosomal trafficking; format: cell-based; settings: 1 µM compound, 30 minutes EGF
EGFR L858R/T790M = EGFR L858R/T790M (Homo sapiens, UniProt P00533, L858R/T790M); assay: In vitro kinase assay, recombinant EGFR double mutant; format: biochemical
EGFR L858R = EGFR L858R (Homo sapiens, UniProt P00533, L858R); assay: In vitro kinase assay, recombinant EGFR single mutant; format: biochemical; settings: compared with triple mutants
EGFR ex19del/T790M/C797S = EGFR ex19del/T790M/C797S (Homo sapiens, UniProt P00533, C797S/DEL746-750/T790M); assay: In vitro kinase assay, recombinant kinase domain; format: biochemical; settings: 100 µM ATP
EGFR L858R/T790M/C797S [8] = biological target: T2, EGFR L858R/T790M/C797S; assay: In vitro kinase assay, recombinant kinase domain; format: biochemical; settings: 100 µM ATP
[9] = system: PC9 EGFR ex19del/T790M/C797S cells; assay: Microtubule imaging; format: cell-based

Compound: C=CC(=O)Nc1cc(Nc2nccc(-c3cn(C)c4ccccc34)n2)c(OC)cc1N(C)CCN(C)C [osimertinib]
surface levels of EGFR [1]: not observed
organoid viability / growth [2]: has no effect
reporter cell viability (MaMTH stable bait cells; EGFR WT and mutant bait cells): not due to a reduction in reporter cell viability
bait expression [3]: no effect of TKIs on bait expression
EGF accumulation in EEA1-positive early endosomes ([4]; 1 µM compound, 30 minutes EGF): had no effect

Compound: C=CC(=O)Nc1cccc(C)c1Nc1ncc2cc(-c3c(Cl)c(OC)cc(OC)c3Cl)ccc2n1 [BLU9931]
reporter cell viability (MaMTH stable bait cells; FGFR4 bait cells): no effect on reporter cell viability

Compound: COc1cc2c(Oc3ccc(NC(=O)C4(C(=O)Nc5ccc(F)cc5)CC4)cc3F)ccnc2cc1OCCCN1CCOCC1 [foretinib]
reporter cell viability (MaMTH stable bait cells; AXL bait cells): cell viability was unaffected
bait expression level ([3]; AXL bait): not altered by compound
AXL activity (interaction with Shc1) (AXL): strongly reduced, in a dose-dependent manner

Compound: COc1cc(N2CCC(N3CCN(C)CC3)CC2)ccc1Nc1ncc(Cl)c(Nc2ccccc2P(C)(C)=O)n1 [brigatinib]
reporter cell viability (MaMTH stable bait cells; ALK bait cells): cell viability was unaffected
bait expression level ([3]; ALK bait): not altered by compound
ALK activity (interaction with Shc1) (ALK): strongly reduced, in a dose-dependent manner

Compound: C[C@@H](Oc1cc(-c2cnn(C3CCNCC3)c2)cnc1N)c1c(Cl)ccc(F)c1Cl [crizotinib]
reporter cell viability (MaMTH stable bait cells; MET bait cells): not due to a loss in cell viability

activity against double mutant (EGFR ex19del/T790M): moderate to strong activity
activity against single mutant (EGFR ex19del): less effective
interaction of Shc1 with EGFR L858R/T790M/C797S (in words) (EGFR L858R/T790M/C797S [6]): robust, dose-dependent inhibition
activity against double mutant (EGFR L858R/T790M): moderate to strong activity
activity against single mutant (EGFR L858R): less effective
Compound: CO[C@@H]1[C@H](N(C)C(=O)c2ccccc2)C[C@H]2O[C@]1(C)n1c3ccccc3c3c4c(c5c6ccccc6n2c5c31)C(=O)NC4 [midostaurin]
surface levels of EGFR [1]: not observed
organoid viability / growth [2]: potently affected the growth of PC9 triple mutant organoids
caspase 3/7 activity (A549 EGFR WT cells): not in A549 epithelial cells carrying EGFR WT
caspase 3/7 activity [5]: induced caspase 3 and 7 activity
EGF accumulation in EEA1-positive early endosomes ([4]; 1 µM compound, 30 minutes EGF): significantly reduced EGF accumulation in EEA1-positive early endosomes
overall amount of EGFR pY1068 localized to EEA1-positive endosomes ([4]; 1 µM compound, 30 minutes EGF): significantly reduced the overall amount of EGFR pY1068 localized to EEA1-positive endosomes
average amount of activated EGFR per endosome ([4]; 30 min EGF): reduced the amount of activated EGFR per endosome
number of early endosomes carrying activated EGFR ([4]; 30 min EGF): had no effect on total endosome number
activity towards triple mutants compared with WT EGFR (wild-type EGFR): significantly more potent activity towards the mutants than WT EGFR
EGFR phosphorylation/activation [7]: reduced EGFR phosphorylation/activation in PC9 ex19del/T790M/C797S triple mutant cells more strongly
phosphorylation of downstream signalling partners [7]: more potently reducing pAKT and pERK levels
EGF accumulation in EEA1-positive early endosomes (HEK293 EGFR WT cells): A similar effect was observed for EGFR WT cells but to a lesser degree
overall amount of EGFR pY1068 localized to EEA1-positive endosomes (HEK293 EGFR WT cells): not in EGFR WT

Compound: COc1cc2c(c(OC)c1OC)-c1ccc(OC)c(=O)cc1[C@@H](NC(C)=O)CC2 [Colchicine]
EGFR activation and signalling through ERK and AKT [7]: not evident

activity against double mutant (EGFR ex19del/T790M): moderate to strong activity
activity against single mutant (EGFR ex19del): less effective
IC50 values, inhibition of kinase domain (in words) (EGFR ex19del/T790M/C797S): low nanomolar range
IC50 values, inhibition of kinase domain (in words) (EGFR L858R/T790M/C797S [8]): low nanomolar range
activity against double mutant (EGFR L858R/T790M): moderate to strong activity
activity against single mutant (EGFR L858R): less effective
Compound: CCc1nc(C(N)=O)c(Nc2ccc(N3CCC(N4CCN(C)CC4)CC3)c(OC)c2)nc1NC1CCOCC1 [gilteritinib]
organoid viability / growth [2]: potently affected the growth of PC9 triple mutant organoids
caspase 3/7 activity (A549 EGFR WT cells): not in A549 epithelial cells carrying EGFR WT
caspase 3/7 activity [5]: induced caspase 3 and 7 activity
interaction of Shc1 with EGFR L858R/T790M/C797S (in words) (EGFR L858R/T790M/C797S [6]): potent and highly specific inhibitor of the EGFR triple mutant
activity towards triple mutants compared with WT EGFR (wild-type EGFR): significantly more potent activity towards the mutants than WT EGFR
EGFR phosphorylation/activation [7]: reduced EGFR phosphorylation/activation in PC9 ex19del/T790M/C797S triple mutant cells more strongly
phosphorylation of downstream signalling partners [7]: more potently reducing pAKT levels

Compound: CC(C)(C)c1cc(NC(=O)Nc2ccc(-c3cn4c(n3)sc3cc(OCCN5CCOCC5)ccc34)cc2)no1 [quizartinib]
interaction of Shc1 with EGFR L858R/T790M/C797S (in words) (EGFR L858R/T790M/C797S [6]): none were found to target the EGFR C797S triple mutant

Compound: CC(=O)O[C@@]12CO[C@@H]1C[C@H](O)[C@@]1(C)C(=O)[C@H](O)C3=C(C)[C@@H](OC(=O)[C@H](O)[C@@H](NC(=O)OC(C)(C)C)c4ccccc4)C[C@@](O)([C@@H](OC(=O)c4ccccc4)[C@H]21)C3(C)C [Docetaxel]
EGFR activation and signalling through ERK and AKT [7]: not evident

Compound: CCN(CC)c1cc2oc(=O)c(-c3nc4ccccc4o3)cc2cc1C [EMI56]
interphase microtubules and spindle formation [9]: did not affect interphase microtubules, nor have an effect on spindle formation
potency towards mutant EGFR relative to EMI1 [7]: greater potency towards mutant EGFR than EMI1

Compound: CCN(CC)c1ccc2cc(-c3nc4cc(C)ccc4o3)c(=O)oc2c1 [EMI48]
interphase microtubules and spindle formation [9]: did not affect interphase microtubules, nor have an effect on spindle formation
potency towards mutant EGFR relative to EMI1 [7]: greater potency towards mutant EGFR than EMI1

Compound: COc1cc(OC)c(/C=C/S(=O)(=O)Cc2ccc(OC)c(NCC(=O)O)c2)c(OC)c1 [Rigosertib]
EGFR activation and signalling through ERK and AKT [7]: not evident

Compound: CC1(COc2ccc3c(c2)ncn3-c2ccc3cccc(N4CCC(N)CC4)c3n2)COC1 [crenolanib]
interaction of Shc1 with EGFR L858R/T790M/C797S (in words) (EGFR L858R/T790M/C797S [6]): none were found to target the EGFR C797S triple mutant

Compound: COC(=O)Nc1nc2ccc(C(=O)c3cccs3)cc2[nH]1 [Nocodazole]
EGFR activation and signalling through ERK and AKT [7]: not evident

Compound: C#Cc1cccc(Nc2ncnc3cc(OCCOC)c(OCCOC)cc23)c1 [erlotinib]
reporter cell viability (MaMTH stable bait cells; EGFR WT and mutant bait cells): not due to a reduction in reporter cell viability
bait expression [3]: no effect of TKIs on bait expression
AXL activity (interaction with Shc1) (AXL): not erlotinib control

Reference: article PMC8123931 (Nature chemical biology, 2020)
